The Ki is the equilibrium dissociation constant of an inhibitor or competing ligand from its target. A low value points to higher affinity. One may read the IC50 as the midpoint of a concentration-inhibition curve.

Each structure is given as a SMILES string. The source made the active and inactive calls. No cut-off for these calls is given here.

For data set [1], the target named is T1, Sodium-dependent serotonin transporter (Homo sapiens, UniProt P31645). The experiment in a line: Displacement of [3H]-citalopram from human SERT expressed in HEK293 cell membranes after 60 mins by liquid scintillation counting. The procedure, abridged: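 Membranes from cells expressing human serotonin transporter; [3H]citalopram radioligand. Ki from IC50 via Cheng–Prusoff (radioligand concentration and Kd). Ki values are means of two or three independent experiments.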
T1 sequence (P31645 whole entry): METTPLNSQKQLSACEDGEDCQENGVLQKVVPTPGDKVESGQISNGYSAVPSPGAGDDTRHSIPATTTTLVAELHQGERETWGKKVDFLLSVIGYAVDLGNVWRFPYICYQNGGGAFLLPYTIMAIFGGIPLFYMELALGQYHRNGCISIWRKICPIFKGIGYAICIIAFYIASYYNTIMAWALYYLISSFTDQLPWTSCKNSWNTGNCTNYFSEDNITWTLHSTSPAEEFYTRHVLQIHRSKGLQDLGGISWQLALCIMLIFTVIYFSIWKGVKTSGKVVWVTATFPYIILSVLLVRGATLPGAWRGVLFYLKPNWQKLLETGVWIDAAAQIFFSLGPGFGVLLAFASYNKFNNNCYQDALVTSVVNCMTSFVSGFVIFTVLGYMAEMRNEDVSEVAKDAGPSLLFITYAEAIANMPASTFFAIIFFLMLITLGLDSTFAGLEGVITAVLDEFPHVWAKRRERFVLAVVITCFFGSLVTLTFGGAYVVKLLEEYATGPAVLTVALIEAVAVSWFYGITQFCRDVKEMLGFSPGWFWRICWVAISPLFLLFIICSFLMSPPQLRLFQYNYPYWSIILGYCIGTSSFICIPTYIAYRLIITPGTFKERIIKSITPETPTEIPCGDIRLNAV

The target in the next data set is CYP2D6 (Homo sapiens, UniProt P10635). The experiment in a line: Drug metabolism in human liver microsomes assessed as CYP2D6-medited compound metabolism at 1 uM after 15 to 30 mins by LC-MS/MS analysis. Type of data set: ADME. To be noted: read-out: Drug metabolism. The procedure, abridged:
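Human liver microsomes (1 mg/mL) with 1 µM test substance and 3 mM NADPH (final) in 50 mM potassium phosphate, pH 7.4, at 37 °C; stopped after 15–30 min with 3 volumes methanol. Metabolic rate taken from slope, with and without 4 µM quinidine (final). The quinidine-resistant fraction was assigned to other enzymes; CYP2D6 contribution = total minus that fraction.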
(In general: Liver microsomes are a subcellular fraction often used to study metabolism.)

The target of data set [2] is T1, Sodium-dependent serotonin transporter. The data set can be described thus: Inhibition of human SERT expressed in CHO cells assessed as reduction in [3H]5-HT uptake preincubated for 10 mins followed by [3H]5-HT addition measured after 20 mins by liquid scintillation counting. The format is cell-based. The procedure, abridged: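 CHO cells stably expressing human serotonin transporter; compound or DMSO in reaction buffer pre-incubated with cells at 37 °C for 10 min, then [3H]5-HT plus compound added and incubated 37 °C for 20 min. Cells rinsed twice, lysed, radioactivity counted. IC50 values are means of at least three independent experiments.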

In another data set the test system is Rattus norvegicus. The data set can be described thus: Increase in serotonin levels in Crlj:WI rat frontal cortex assessed as at 10 mg/kg, po administered as single dose at 3 hrs post perfusion by microdialysis relative to baseline control. The format is functional, organism-based. The procedure, abridged:
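Frontal cortex microdialysis in rats. Dialysate (10 µL per 5-min collection, at 20-min intervals) was injected automatically into HPLC for 5-HT. Oral dosing followed at least 3 h of perfusion, once baseline was stable, and sampling continued 3 h after dosing.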

Sequence of CYP2D6 (P10635 whole entry): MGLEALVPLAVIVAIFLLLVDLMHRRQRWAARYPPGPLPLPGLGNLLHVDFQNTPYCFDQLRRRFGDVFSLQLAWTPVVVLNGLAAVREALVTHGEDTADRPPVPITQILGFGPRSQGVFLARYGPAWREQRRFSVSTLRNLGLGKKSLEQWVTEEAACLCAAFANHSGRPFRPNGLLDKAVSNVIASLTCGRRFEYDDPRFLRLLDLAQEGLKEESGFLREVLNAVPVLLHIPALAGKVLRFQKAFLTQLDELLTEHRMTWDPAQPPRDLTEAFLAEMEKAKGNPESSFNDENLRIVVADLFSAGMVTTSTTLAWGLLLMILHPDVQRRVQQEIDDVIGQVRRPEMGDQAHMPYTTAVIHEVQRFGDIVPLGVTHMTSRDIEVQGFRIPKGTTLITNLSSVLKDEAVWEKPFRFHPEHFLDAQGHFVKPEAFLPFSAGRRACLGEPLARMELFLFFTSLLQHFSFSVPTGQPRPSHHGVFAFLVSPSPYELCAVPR

As to `COCCOc1cc(CC2CCN(CCc3ccc4c(c3)C(=O)CCO4)CC2)ccc1F`, the affinity in data set [1], expressed as Ki, was 111 nM.

Take `COCCOc1cc(CC2CCN(CCc3ccc4c(c3)OCCC4)CC2)ccc1Br`: the metabolised at 1 µM on CYP2D6 stood at 6.8%. In data set [1], the Ki stood at 5.4 nM.

For the compound `COCCOc1ccc(Br)c(CC2CCN(CCc3cc4c(cc3Cl)OCCO4)CC2)c1`, the metabolised at 1 µM on CYP2D6 was determined as 86%.

Turning to `COCCOc1cc(CC2CCN(CCc3ccc4c(c3)C(=O)CCC4)CC2)ccc1Br`, the metabolised at 1 µM on CYP2D6 turned out to be 11.8%. Moreover, in data set [1], the Ki is 0.67 nM.

Regarding `COCCOc1cc(CC2CCN(CCc3ccc4c(c3)C(=O)CCO4)CC2)ccc1C`, the metabolised at 1 µM on CYP2D6 was found to be 48.5%. The same compound had a Ki in data set [1] of 5.25 nM. Besides, the IC50 in data set [2] stood at 45.3 nM.

As for `COCCOc1cc(Br)cc(CC2CCN(CCc3ccc4c(c3)OCCO4)CC2)c1`, at CYP2D6, the metabolised at 1 µM came to 49.4%. In data set [1], the Ki was 18.5 nM.

In the case of `COCCOc1cc(CC2CCN(CCc3ccc4c(c3)C(=O)CCCO4)CC2)ccc1Br`, the metabolised at 1 µM at CYP2D6 came to 4.2%. In data set [1], the inhibition constant Ki came to 1.17 nM.

`COCCOc1cccc(CC2CCN(CCc3ccc4c(c3)C(=O)CCO4)CC2)c1` gave an inhibition constant (Ki) in data set [1] of 202 nM.

As for `COCCOc1cccc(CC2CCN(CCc3cc4c(cc3Cl)OCCO4)CC2)c1Br`, the Ki in data set [1] worked out at 74.6 nM. This Ki lies about 2.7-fold lower than the previous one.

Take `COCCOc1cc(Br)cc(CC2CCN(CCc3ccc4c(c3)C(=O)CCO4)CC2)c1`: the metabolised at 1 µM on CYP2D6 was found to be 14%. Also, the Ki in data set [1] came to 5.32 nM.

For the compound `COCCOc1cc(CC2CCN(CCc3ccc4c(c3)C(O)CCO4)CC2)ccc1Br` (stereo not given), the metabolised at 1 µM at CYP2D6 was 36.4%. In data set [1], the affinity, expressed as Ki, was 8.44 nM.

For `COCCOc1cc(CC2CCN(CCc3ccc4c(c3)C(=O)CCO4)CC2)ccc1Br`, the outcome in the data set with Rattus norvegicus was Active. Further, the metabolised at 1 µM at CYP2D6 worked out at 0%.

As to `CCc1ccc(CC2CCN(CCc3ccc4c(c3)C(=O)CCO4)CC2)cc1OCCOC`, the metabolised at 1 µM on CYP2D6 stood at 18.4%. The Ki in data set [1] was found to be 9.85 nM.

With `COCCOc1cc(CC2CCN(CCc3ccc4c(c3)CCCO4)CC2)ccc1Br`, on CYP2D6, the metabolised at 1 µM is 0%. For the same compound, in data set [1], the affinity corresponds to a Ki of 1.74 nM.

Take `COCCOc1cc(CC2CCN(CCc3ccc4c(c3)OCCO4)CC2)ccc1Br`: on CYP2D6, the metabolised at 1 µM is 55.6%. Further, in data set [1], affinity was put at a Ki of 2.39 nM.

Turning to `COCCOc1cc(CC2CCN(CCc3ccc4c(c3)OCCC4=O)CC2)ccc1Br`, the metabolised at 1 µM on CYP2D6 was 3.6%. This compound displayed a Ki in data set [1] of 1.41 nM.

With `COCCOc1cc(CC2CCN(CCc3ccc4c(c3)C(=O)CCO4)CC2)ccc1Cl`, the metabolised at 1 µM at CYP2D6 worked out at 53.5%. Also, affinity in data set [1] was put at a Ki of 3.37 nM. For the same compound, the concentration for half-maximal inhibition (IC50) in data set [2] turned out to be 16.4 nM.

In the case of `COCCOc1cc(Br)cc(CC2CCN(CCc3cc4c(cc3Cl)OCCO4)CC2)c1`, on CYP2D6, the metabolised at 1 µM amounted to 64.4%. The Ki in data set [1] worked out at 14.1 nM.

With `COCCOc1cc(CC2CCN(CCc3ccc4c(c3)S(=O)(=O)CCO4)CC2)ccc1Br`, on CYP2D6, the metabolised at 1 µM was found to be 55.8%. Also, affinity in data set [1] was put at a Ki of 2.59 nM.

The compound `COCCOc1cc(CC2CCN(CCc3ccc4c(c3)C(=O)CCO4)CC2)ccc1I` gave a Ki in data set [1] of 0.41 nM.

For the compound `COCCOc1cc(CC2CCN(CCc3ccc4c(c3)C(=O)CCO4)CC2)ccc1C(C)C`, the affinity in data set [1], expressed as Ki, was 246 nM.

On to `COCCOc1cc(CC2CCN(CCc3cc4c(cc3Cl)OCCO4)CC2)ccc1Br`, for which, on CYP2D6, the metabolised at 1 µM worked out at 75.6%. This compound also showed a Ki in data set [1] of 5.47 nM.

The record behind these values is ChEMBL document CHEMBL4219078, “Discovery of DSP-1053, a novel benzylpiperidine derivative with potent serotonin transporter inhibitory activity and partial 5-HT1A receptor agonistic activity” (Bioorg Med Chem, 2018).
